Results on 10 compounds are retold here after ChEMBL document CHEMBL2040763, “Waikialoid A suppresses hyphal morphogenesis and inhibits biofilm development in pathogenic Candida albicans” (J Nat Prod, 2012).

Activity calls are given as the source filed them. The rule behind the calls is not given here.

The test system of data set [1] is Candida albicans. Put plainly: Antifungal activity against Candida albicans DAY185 assessed as inhibition of biofilm formation after 48 hrs by XTT assay. It is filed as functional, organism-based.
Data set [2] has as its system Candida albicans. Put plainly: Antifungal activity against Candida albicans DAY185 assessed as lowest compound concentration causing =>80% reduction in cell viability after 48 hrs by XTT assay. It counts as organism-based.
For data set [3], the system named is MIA PaCa-2. Put plainly: Cytotoxicity against human MIAPaCa2 after 24 hrs by MTT assay. It is filed as cell-based. To be noted: MIA PaCa-2, 24 h. Put shortly: (§1)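 MIA PaCa-2 cells, 10^4 per well, attached overnight at 37 °C, 5% CO2; compounds in DMSO added (final DMSO 1% by vol.), 24 h exposure; viability by MTT assay.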
Data set [4] concerns Candida albicans. Put plainly: Antifungal activity against Candida albicans DAY185 assessed as inhibition of germ tube formation at 50 uM after 6 hrs by phase contrast microscopic analysis. It is filed as functional, organism-based. Put shortly: (§2)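 BHI overnight cells washed, suspended in PBS, seeded 1×10^6 cells/well, 37 °C 1 h; non-adherent cells washed off; RPMI 1640 with 2% glucose plus compound in DMSO (1% by vol.), 37 °C up to 24 h; germ tubes/hyphae scored by phase contrast microscopy (×200) at 2.5, 6 and 24 h.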

For data set [5], the system named is Candida albicans. Put plainly: Antifungal activity against Candida albicans DAY185 assessed as inhibition of biofilm formation at 0.2 to 100 uM administered 2 to 4 hrs after microbial seeding in 96-well microplate followed by 48 hrs incubation by XTT assay. It is filed as functional, organism-based. Put shortly: (§3)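 Time-of-addition variant of the biofilm assay: compound 100 to 0.2 μM added at -0.5, 0, 2, 4, 6 or 8 h after seeding in RPMI 1640/MOPS; at 48 h wells washed twice with PBS, biofilm quantified by XTT; triplicate in each of three trials; IC50 for 50% reduction of biofilm formation from curve fitting.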

Data set [6] relates to Candida albicans. In words: Antifungal activity against Candida albicans DAY185 assessed as inhibition of biofilm formation at 0.2 to 100 uM administered 6 hrs after microbial seeding in 96-well microplate followed by 48 hrs incubation by XTT assay. It is filed as functional, organism-based. Put shortly: as §3
For data set [7], the system named is Candida albicans. Put plainly: Antifungal activity against Candida albicans DAY185 assessed as inhibition of hyphae formation at 50 uM after 6 hrs by phase contrast microscopic analysis. It counts as functional, organism-based. Put shortly: as §2
Data set [8] deals with Candida albicans. In words: Antifungal activity against Candida albicans DAY185 assessed as truncated hyphae formation at 50 uM after 24 hrs by phase contrast microscopic analysis. It is filed as functional, organism-based. The gist of the method:
as §2

Data set [9] deals with Candida albicans. In words: Antifungal activity against Candida albicans DAY185 assessed as inhibition of hyphae formation after 6 hrs by phase contrast microscopic analysis. It is filed as functional, organism-based. Put shortly:
as §2

Data set [10] relates to Candida albicans. In words: Antifungal activity against Candida albicans DAY185 assessed as inhibition of biofilm formation at 0.2 to 100 uM administered 8 hrs after microbial seeding in 96-well microplate followed by 48 hrs incubation by XTT assay. It is filed as functional, organism-based. Put shortly: as §3
In data set [11] the test system is MIA PaCa-2. In words: Cytotoxicity against human MIAPaCa2 up to 200 uM after 24 hrs by MTT assay. It counts as cell-based. As to conditions: mia paca-2, 24 h. The gist of the method:
as §1

As to `CC1(C)C=Cc2c(ccc3c4c([nH]c23)C(C)(C)[C@@H]2C[C@]35CCCN3C(=O)[C@@]2(C4)NC5=O)O1` [STEPHACIDIN A], the IC50 in the data set on Candida albicans [1] amounted to 55.2 µM. Moreover, the MIC in the data set with Candida albicans [2] is over 200 µM.

For `CC(C)=CCC/C(C)=C/CC/C(C)=C/CO` [FARNESOL], in the data set with Candida albicans [1], the IC50 was 129 µM. For the same compound, in the data set with Candida albicans [2], the MIC is over 200 µM.

Take `CC1(C)C=Cc2c(ccc3c2[N+]([O-])=C2C(C)(C)[C@@H]4C[C@]56CCCN5C(=O)[C@]4(NC6=O)[C@H]4N5C(=O)[C@@]67CCCN6C(=O)[C@@]56[C@@H]([C@]234)[C@]2(O)C(=[N+]([O-])c3c2ccc2c3C=CC(C)(C)O2)C(C)(C)[C@@H]6C7)O1` [WAIKIALOID B]: the IC50 with MIA PaCa-2 [3] is 8.2 µM; in the data set on Candida albicans [1] it was 46.3 µM. Besides, the MIC with Candida albicans [2] was over 200 µM.

As to `C/C=C/C=C/C=C/[C@H]1C[C@@H](O)C[C@@H](O)[C@@H]1C` [WAIKIALIDE B], the IC50 in the data set with Candida albicans [1] turned out to be 97 µM. Further, the MIC with Candida albicans [2] is over 200 µM.

Regarding `CC1(C)C=Cc2c(ccc3c2[N+]([O-])=C2C3=C[C@@]34NC(=O)[C@]5(CCCN5C3=O)C[C@H]4C2(C)C)O1` [AVRAINVILLAMIDE], the IC50 in the data set with MIA PaCa-2 [3] was 11.3 µM; with Candida albicans [1], 43.3 µM. In the data set with Candida albicans [2], the MIC was over 200 µM.

As for `CC1(C)C=Cc2c(ccc3c2NC(=O)[C@@]32[C@H](O)[C@@]34NC(=O)[C@]5(CCCN5C3=O)C[C@H]4C2(C)C)O1` [SCLEROTIAMIDE], the IC50 in the data set on Candida albicans [1] worked out at 93.5 µM. For the same compound, the MIC with Candida albicans [2] is over 200 µM.

`CC1(C)C=Cc2c(ccc3c4c([nH]c23)C(C)(C)[C@@H]2C[C@]35CCCN3C(=O)[C@]2(NC5=O)[C@H]4O)O1` [NOTOAMIDE R]: the IC50 in the data set with Candida albicans [1] amounted to 97.3 µM. In addition, in the data set with Candida albicans [2], the MIC is over 200 µM.

For `CC1(C)C=Cc2c(ccc3c2[N+]([O-])=C2C(C)(C)[C@@H]4C[C@]56CCCN5C(=O)[C@]4(NC6=O)[C@H]4N5C(=O)[C@@]67CCCN6C(=O)[C@@]56[C@H](c5c([nH]c8c9c(ccc58)OC(C)(C)C=C9)C(C)(C)[C@@H]6C7)[C@]234)O1` [WAIKIALOID A], the inhibition entry with Candida albicans [4], with Candida albicans [5] and with Candida albicans [7] was “Active” each time. Also, the inhibition entry with Candida albicans [6] and in the data set with Candida albicans [10] was “inactive” each time. The outcome in the data set with Candida albicans [8] was Active. In addition, the IC50 with Candida albicans [1] was 1.4 µM. In addition, the inhibition result with Candida albicans [1] and with Candida albicans [9] was “Dose-dependent effect” each time. Also, the MIC in the data set with Candida albicans [2] is over 200 µM. For the same compound, the Activity entry in the data set with MIA PaCa-2 [11] was “Non-toxic”.

Take `CC1(C)C=Cc2c(ccc3c2NC(=O)[C@@]32C[C@@]34NC(=O)[C@]5(CCCN5C3=O)C[C@H]4C2(C)C)O1` [NOTOAMIDE B]: the IC50 with Candida albicans [1] is 109 µM. Further, the MIC in the data set on Candida albicans [2] is over 200 µM.

Regarding `C/C=C/C=C/C=C/[C@H]1C[C@@H](O)CC(=O)[C@@H]1C` [WAIKIALIDE A], the inhibition entry in the data set with Candida albicans [4] and with Candida albicans [7] was “Active” in each case. For the same compound, the outcome with Candida albicans [8] was Active. For the same compound, the IC50 with Candida albicans [1] is 32.4 µM. For the same compound, the MIC with Candida albicans [2] was over 200 µM. In addition, the inhibition result in the data set with Candida albicans [9] is “Dose-dependent effect”.
